From PubChem
Hits are enriched below; roughly 4.9% of the tested compounds scored in any of these assays.
CHT block – inhibits the human high affinity choline transporter. 310,000 compounds, 0.86% hits. AID 488975. CHT-expressing cells, membrane potential dye, choline response; hits give low values. B-score at 10 µM;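 active = B-score over 3 SD under the library average, and starting fluorescence ratio not unusually high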;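 also: choline stimulus applied at its EC90 after an EC20 pre-addition; B-score computed on integrated fluorescence ratio after choline addition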
HSF-1 act – increases HSF-1 driven luciferase reporter signal; AID 504408; activation, % at 9 µM; 300,000 compounds, 1.7% hits; NIH3T3-HGL HSF-1 luciferase reporter, MG132, 8 h; 100% = twice DMSO control signal;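 active = mean replicate activation of at least 50% with a set share of replicates each reaching 50%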
PHOSPHO1 inh – PHOSPHO1 (human) inhibition. Q8TCT1. recombinant PHOSPHO1, absorbance phosphatase assay. inhibition, % at 13.3 µM. 290,000 compounds, 1.1% hits. AID 1565; in the data active = inhibition above about 60%
Target sequence (Q8TCT1 whole entry, looked up): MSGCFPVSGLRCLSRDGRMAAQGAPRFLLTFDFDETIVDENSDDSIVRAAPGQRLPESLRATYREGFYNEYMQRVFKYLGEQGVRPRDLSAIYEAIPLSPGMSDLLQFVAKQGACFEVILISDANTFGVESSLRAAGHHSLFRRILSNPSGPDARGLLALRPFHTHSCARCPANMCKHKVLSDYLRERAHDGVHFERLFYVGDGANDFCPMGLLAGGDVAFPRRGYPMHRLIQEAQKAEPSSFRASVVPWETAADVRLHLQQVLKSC
CHT PAM – allosteric activators of human choline transporter CHT; Q9GZV3; CHT-expressing cells, membrane potential dye, choline EC20; hits give high values; LV-AA mutant CHT in HEK293 cells; B-score at 10 µM; 310,000 compounds, 0.49% hits; AID 488977;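 active = initial fluorescence not abnormally high and integrated response B-score, plate-corrected, over 3 SD above library mean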
Lipid droplet – modulators of hepatic lipid droplet formation; AML12 mouse hepatocytes, oleate lipid droplets, BODIPY imaging; inhibition, % at 6.5 µM; 240,000 compounds, 0.4% hits;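 active = lipid droplet intensity inhibited by at least 50%, with more than 500 cells counted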
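Assay system: AML12 mouse liver cells | Compound: 6.5 µM single-point dosing | Schedule: Overnight exposure | Technique: Fluorescence imaging, 20x objective, two fields per well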
HSF1 inhib – HSF1 inhibition; activity change, negative = inhibition, % at 7.5 µM (by protocol); 300,000 compounds, 0.77% hits; NIH3T3-HGL HSE-luciferase, MG132-induced, luminescence 8 h; hits give low values; AID 2098;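 active = more than half of replicate wells show activity change below -50%, luminescence cut by over half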;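 also: luciferase reports HSF-1 transcriptional activity via heat shock element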
Each line names hits and unclear results; the compound was inactive in the other large screens.

O=C(Nc1ccc(NC(=O)c2cccs2)c(Cl)c1)c1cccs1	HSF-1 act 69.3
Cc1cccn2c(CN3CCSCC3)c(C(=O)N3CCOCC3)nc12	none
CC(C)NC(=O)CSc1nc(Cc2ccccc2)nc2ccccc12	none
c1ccc(-c2cn3c(n2)SCC3)cc1	none
CCOC(=O)c1sc2nc(C)n(N)c(=O)c2c1C	PHOSPHO1 inh 62.9
O=C(Nc1ccc(OCc2ccccc2)cc1)c1cccc([N+](=O)[O-])c1	none
O=C(N/N=C/c1ccccc1F)NC12CC3CC(CC(C3)C1)C2	HSF-1 act 87
Cc1cn(S(=O)(=O)c2cc(Br)ccc2Br)cn1	none (no result: HSF-1 act, HSF1 inhib)
CCCNc1nc(-c2cc(-c3ccc(Cl)cc3)on2)cc(C(C)C)n1	none (no result: Lipid droplet)
O=C(Nc1nccs1)C(=O)c1c[nH]c2ccccc12	HSF-1 act 51
O=C(Cc1cccc2ccccc12)Nc1ccccc1C(=O)O	none
O=C(O)c1cc(-c2ccc(/C=C3/SC(=S)N(Cc4ccccc4)C3=O)o2)ccc1Cl	PHOSPHO1 inh 65 (no result: CHT block, HSF-1 act, CHT PAM, HSF1 inhib)
CC(=O)/C=C\c1ccccc1OC(=O)c1cc2ccccc2oc1=O	none
O=C1C=CC(=O)N1Cc1ccccc1	none
Cc1cc(-c2ccc(/C=N/n3cnnc3)o2)c(C)c([N+](=O)[O-])c1	CHT PAM 11
Cc1ccc(SCC(=O)N2CCc3ccccc32)cc1	HSF-1 act 80
CCN(CC)S(=O)(=O)c1cccc(NC(=O)CCNC(=O)NC23CC4CC(CC(C4)C2)C3)c1	HSF1 inhib -65.7 (no result: PHOSPHO1 inh, Lipid droplet)
COc1ccc(-c2nc3scc(-c4ccccc4)n3n2)cc1	HSF-1 act 121.4
Cc1ccc2ncccc2c1NS(=O)(=O)c1ccccc1	PHOSPHO1 inh 98 (no result: Lipid droplet)
CCc1ccccc1N(CC(=O)NCc1ccco1)C(=O)CCC(=O)Nc1ccccn1	HSF1 inhib -70
C=CCc1cccc(CNc2nc3ccccc3n2CCN2CCOCC2)c1O	HSF-1 act 117.6
COc1ccccc1OCCC(=O)OCC(=O)Nc1ccc(Br)cc1	none
Cc1cccc(NC(=S)NCC23C=CC(O2)C2C(=O)N(c4ccc(Cl)cc4)C(=O)C23)c1 (stereo not given)	HSF-1 act 98
CCCc1ccc(-c2cc(NC(=O)CSc3nnc(N)s3)n(-c3ccccc3)n2)cc1	HSF-1 act 61
CCOCCn1c(COc2ccccc2)nc2ccccc21	none
Cc1oc(-c2cccc(Cl)c2)nc1CN1CCC(C(=O)NCCCN2CC(C)CC(C)C2)CC1 (stereo not given)	none
Cc1cccc(NC(=O)CC2NC3CCCCC3NC2=O)c1 (stereo not given)	none
O=c1[nH]c(=O)n(-c2ccccc2)c2c1C(C(F)(F)F)(C(F)(F)F)N=C(C1CCCCC1)N2	none
Cc1nc(C(=O)Nc2ccccc2Cl)cc2c1[nH]c1ccccc12	none (no result: Lipid droplet)
COc1ccc(-c2cc(-c3cc(C)ccc3O)[nH]n2)cc1	HSF-1 act 264
Cc1ccc(S(=O)(=O)Nc2ccc3nc(C)oc3c2)cc1	none (no result: CHT block, PHOSPHO1 inh, CHT PAM, Lipid droplet)
NS(=O)(=O)c1cccc(NC(=O)c2cc3ccccc3o2)c1	none
N#CC1=C(N)Oc2c(ccc3ccccc23)C1c1ccsc1 (stereo not given)	HSF-1 act 65 (no result: Lipid droplet)
O=C(/C=C/c1ccc(Cl)cc1)NC(=S)Nc1ccc(CN2CCOCC2)cc1	HSF-1 act 86
CCc1c(C)nc(SC(C(=O)O)c2ccccc2)c(C#N)c1C (stereo not given)	none
Cc1ccc(C(=O)N(CCCN(C)C)c2nc3ccc(Cl)cc3s2)cc1C	none
COc1cc(/C=N/Nc2nc3ccccc3[nH]c2=O)ccc1O	none
CCc1cc(C)cc(OCCNC(=O)c2cncc(Br)c2)c1	HSF1 inhib -62
CCOC(=O)C1(Cc2cccc(F)c2)CCN(C(=O)c2ccoc2C)CC1	PHOSPHO1 inh 63
Cc1ccc2[nH]c(=O)c(CN(CCc3ccccc3)C(c3nnnn3Cc3ccco3)C(C)C)cc2c1 (stereo not given)	HSF-1 act 82
CCN(CC)c1ccc(/C=N\NC(=O)c2cccc3cc[nH]c23)cc1	none
Nc1cc(N)nc(SCCOc2ccccc2F)n1	HSF-1 act 66
CC(C)(C)c1nc(N2CCN(C(=O)c3ccco3)CC2)c2nnn(Cc3ccccc3)c2n1	HSF1 inhib -70 (no result: Lipid droplet)
CCOC(=O)/C=C(\C)Nc1cc(C)nn1-c1ccccc1	HSF-1 act 54 (no result: Lipid droplet)
COc1ccc(CNc2nc3ccccc3n2C(C)C)c(O)c1	none
CC(C)(C)c1ccc(C(=O)O/N=C(\N)c2ccccn2)cc1	HSF1 inhib -89.0
Cc1nc2ccc(-c3ccccc3)cc2o1	PHOSPHO1 inh 79 (no result: Lipid droplet)
CN(Cc1ccccc1)C(=O)c1oc(=O)c2ccccc2c1-c1ccccc1	none
CCC/C=C(\CCC)C(NC(=O)OCC(C)C)c1ccc(C(=O)OC)cc1 (stereo not given)	none
O=C(Cc1ccc(Br)cc1)N1CCc2ccccc2C1	HSF-1 act 98
O=C(COc1ccccc1)NCCSCc1ccccc1Cl	HSF-1 act 70
Cc1ccc(C(=O)NCCOc2cccc(C)c2)cc1	HSF-1 act 59
Cc1c(Cl)cccc1NC(=S)NCC1COc2ccccc2O1 (stereo not given)	none
CC(=O)c1sc(NCc2ccccc2)nc1C	none
CC(=O)NC12CC3CC(C1)CC(C(=O)OCC(=O)NC(=O)c1cccn1C)(C3)C2	none
Clc1ccc(-n2c(SC/C=C/c3ccccc3)nnc2-c2cccnc2)cc1	HSF-1 act 69
O=C(COC(=O)c1cncc(Br)c1)NCc1ccccc1	HSF-1 act 53
COc1cccc(-n2c(SCC(=O)Nc3nc4ccccc4s3)nc3ccccc3c2=O)c1	PHOSPHO1 inh 62
CCOc1ccc(NC(=O)CC(=O)Nc2ccc(OCC)cc2)cc1	none (no result: Lipid droplet)
Cc1cccc[n+]1CC(=O)c1ccc(NC(=O)c2ccccc2)cc1	none
Cc1ccc(-n2c(CCc3nc4ccccc4[nH]3)n[nH]c2=S)cc1	PHOSPHO1 inh 81
Cc1cc(C(=O)COC(=O)c2ccc(Cl)c(S(N)(=O)=O)c2)c(C)n1CC1CCCO1 (stereo not given)	HSF1 inhib -57 (no result: PHOSPHO1 inh, Lipid droplet)
O=c1[nH]c(SCc2ccccc2)nc2[nH]ncc12	PHOSPHO1 inh 64
Cn1c(=N)n(CC(=O)c2ccccc2)c2ccccc21	none
Cc1ccc(OC(=O)c2ccc3snnc3c2)cc1	none (no result: Lipid droplet)
Cc1cc(Cl)c2oc(C(=O)N3CCN(c4cccc(C)n4)CC3)c(C)c2c1	HSF-1 act 73
Cc1cccc(N=C2Sc3nc4c(C)c(C)ccc4cc3CN2CCN2CCOCC2)c1	PHOSPHO1 inh 81 (no result: Lipid droplet)
COCCNC(=O)CCCn1c(=O)c2cc(OC)c(OC)cc2n(CC(=O)c2ccc(Cl)cc2)c1=O	none
CCOC(=O)C1(Cc2cccc(F)c2)CCN(C(=O)c2cscn2)CC1	none
